Source: ChEMBL document CHEMBL1275442, “Pharmacokinetics and tissue distribution of anidulafungin in rats” (Antimicrob Agents Chemother, 2008)

How the values were obtained:
Assay type in all cases: ADME, organism-based
Muscle tissue [1] = test: Drug level in Long Evans rat muscle assessed as radioactivity per gram of tissue at 5 mg/kg, iv administered as single bolus dose measured 0.5 hrs postdose by autoradiography; design: dose 5 mg/kg, route intravenous; settings: in vivo
Procedure, shortened: (§1)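 Male pigmented Long Evans (HsdBlu:LE) rats, 7.5 weeks old, 202 to 217 g, single iv [¹⁴C]anidulafungin; one rat per sampling time. Euthanized by isoflurane and cardiac-puncture exsanguination. Sagittal whole-body sections quantified by phosphorimaging autoradiography, single samples corrected for section thickness across multiple sections per tissue. Concentrations (μg eq/g drug-derived radioactivity) interpolated from least-squares standard curves per scan.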

Spleen [2] = test: Drug level in Long Evans rat spleen assessed as radioactivity per gram of tissue at 5 mg/kg, iv administered as single bolus dose measured 0.5 hrs postdose by autoradiography; design: dose 5 mg/kg, route intravenous; settings: in vivo
Procedure, shortened: (§2)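 Male pigmented Long Evans (HsdBlu:LE) rats, 7.5 weeks old and 202 to 217 g, got a single iv dose of [14C]anidulafungin at 5 mg/kg. One rat per time point (0.5, 6, 12, 24, 72, 168 h) was euthanised by isoflurane and cardiac-puncture exsanguination. Sagittal whole-body sections were quantified by phosphorimaging. Samples were thickness-corrected, and concentrations (μg eq/g) were interpolated from least-squares standard curves.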

Plasma = test: AUC (0 to infinity) in F344 rat plasma assessed as total compound-derived radioactivity per gram of tissue at 5 mg/kg, iv administered as single bolus dose […]; design: time infinity, dose 5 mg/kg, route intravenous; settings: in vivo
Procedure, shortened: (§3)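 Same F344 study: single 5 mg/kg IV [¹⁴C]anidulafungin given over about 5 min. Total drug-derived radioactivity (parent plus metabolites) counted by liquid scintillation, in […]. Noncompartmental analysis of the composite mean profile.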

Muscle tissue [3] = test: Tmax in F344 rat muscle assessed as total compound-derived radioactivity at 5 mg/kg, iv administered as single bolus dose […]; design: dose 5 mg/kg, route intravenous; settings: in vivo
Procedure, shortened: (§4)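 Male F344 rats, 10 to 11 weeks old and 223.6 to 243.8 g, got one iv dose of [14C]anidulafungin at 5 mg/kg over about 5 min. Blood, CSF, kidney, liver, lung, quadriceps, spleen and skin were sampled predose and at 0.083 to 72 h, 3 rats per time. Total radioactivity (parent plus metabolites) was measured by liquid scintillation counting. Parameters were noncompartmental, from a composite mean profile.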

Spleen [4] = test: Tmax in F344 rat spleen assessed as total compound-derived radioactivity at 5 mg/kg, iv administered as single bolus dose […]; design: dose 5 mg/kg, route intravenous; settings: in vivo; procedure, shortened: as §4
Cerebrospinal fluid [5] = test: Cmax in F344 rat cerebrospinal fluid assessed as total compound-derived radioactivity per gram of tissue at 5 mg/kg, iv administered as single bolus dose […]; design: dose 5 mg/kg, route intravenous; settings: in vivo; procedure, shortened: as §3
Blood [6] = test: Cmax in F344 rat blood assessed as total compound-derived radioactivity per gram of tissue at 5 mg/kg, iv administered as single bolus dose […]; design: dose 5 mg/kg, route intravenous; settings: in vivo; procedure, shortened: as §3
Spleen [7] = test: AUC (0 to infinity) in F344 rat spleen at 5 mg/kg, iv administered as single bolus dose; design: time infinity, dose 5 mg/kg, route intravenous; settings: in vivo
Procedure, shortened: (§5)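 Male F344 rats, 10–11 weeks, 223.6–243.8 g, given one IV dose of [¹⁴C]anidulafungin, 5 mg/kg, over about 5 min. Tissues and blood sampled at 0.083–72 h (n = 3 rats per time). Parent drug measured by HPLC; LLOQ/ULOQ were 20/5,120 ng/ml for plasma and 220/56,320 ng/g for tissue. Noncompartmental parameters taken from the composite mean profile.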

Lung [8] = test: AUC (0 to 24 hrs) in F344 rat lung at 5 mg/kg, iv administered as single bolus dose; design: time < 24 hr, dose 5 mg/kg, route intravenous; settings: in vivo; procedure, shortened: as §5
[9] = Tmax in F344 rat spleen at 5 mg/kg, iv administered as single bolus dose by HPLC method; design: dose 5 mg/kg, route intravenous
Procedure, shortened: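 F344 males, 10 to 11 weeks old and 223.6 to 243.8 g, got a single 5 mg/kg iv dose of [14C]anidulafungin over about 5 min. Plasma and tissues were collected predose and at 0.083 to 72 h, n = 3 per time point. Parent drug was quantified by HPLC-UV, with LLOQ/ULOQ of 20/5,120 ng/ml in plasma and 220/56,320 ng/g in tissue. Noncompartmental parameters came from a composite mean concentration-time profile.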

Spleen [10] = test: Drug level in Long Evans rat spleen assessed as radioactivity per gram of tissue at 5 mg/kg, iv administered as single bolus dose measured 6 hrs postdose by autoradiography; design: dose 5 mg/kg, route intravenous; settings: in vivo; procedure, shortened: as §2
Muscle tissue [11] = test: Drug level in Long Evans rat muscle assessed as radioactivity per gram of tissue at 5 mg/kg, iv administered as single bolus dose measured 6 hrs postdose by autoradiography; design: dose 5 mg/kg, route intravenous; settings: in vivo; procedure, shortened: as §2
[12] = Drug level in Long Evans rat eye assessed as radioactivity per gram of tissue at 5 mg/kg, iv administered as single bolus dose measured 6 hrs postdose by autoradiography; design: dose 5 mg/kg, route intravenous; settings: in vivo; procedure, shortened: as §1
Liver [13] = test: Drug level in Long Evans rat liver assessed as low disposition of radioactivity per gram of tissue at 5 mg/kg, iv administered as single bolus dose measured 12 hrs postdose by autoradiography; design: dose 5 mg/kg, route intravenous; settings: in vivo; procedure, shortened: as §1
Lung [14] = test: Drug level in Long Evans rat lung assessed as radioactivity per gram of tissue at 5 mg/kg, iv administered as single bolus dose measured 12 hrs postdose by autoradiography; design: dose 5 mg/kg, route intravenous; settings: in vivo; procedure, shortened: as §1
Kidney = test: Drug level in Long Evans rat kidney assessed as high disposition of radioactivity per gram of tissue at 5 mg/kg, iv administered as single bolus dose measured 12 hrs postdose by autoradiography; design: dose 5 mg/kg, route intravenous; settings: in vivo; procedure, shortened: as §1
Spleen [15] = test: Drug level in Long Evans rat spleen assessed as radioactivity per gram of tissue at 5 mg/kg, iv administered as single bolus dose measured 12 hrs postdose by autoradiography; design: dose 5 mg/kg, route intravenous; settings: in vivo; procedure, shortened: as §2
Liver [16] = test: Drug level in Long Evans rat liver assessed as low disposition of radioactivity per gram of tissue at 5 mg/kg, iv administered as single bolus dose measured 24 hrs postdose by autoradiography; design: dose 5 mg/kg, route intravenous; settings: in vivo; procedure, shortened: as §1
Lung [17] = test: Drug level in Long Evans rat lung assessed as radioactivity per gram of tissue at 5 mg/kg, iv administered as single bolus dose measured 24 hrs postdose by autoradiography; design: dose 5 mg/kg, route intravenous; settings: in vivo; procedure, shortened: as §1
Blood [18] = test: Drug level in Long Evans rat blood assessed as radioactivity per gram of tissue at 5 mg/kg, iv administered as single bolus dose measured 24 hrs postdose by autoradiography; design: dose 5 mg/kg, route intravenous; settings: in vivo; procedure, shortened: as §1
Cerebrospinal fluid [19] = test: Drug level in Long Evans rat cerebrospinal fluid assessed as radioactivity per gram of tissue at 5 mg/kg, iv administered as single bolus dose measured 24 hrs postdose by autoradiography; design: dose 5 mg/kg, route intravenous; settings: in vivo; procedure, shortened: as §1
Cerebrum = test: Drug level in Long Evans rat cerebrum assessed as radioactivity per gram of tissue at 5 mg/kg, iv administered as single bolus dose measured 24 hrs postdose by autoradiography; design: dose 5 mg/kg, route intravenous; settings: in vivo; procedure, shortened: as §1
[20] = Drug level in Long Evans rat eye assessed as radioactivity per gram of tissue at 5 mg/kg, iv administered as single bolus dose measured 24 hrs postdose by autoradiography; design: dose 5 mg/kg, route intravenous; settings: in vivo; procedure, shortened: as §1
Lung [21] = test: Drug level in Long Evans rat lung assessed as radioactivity per gram of tissue at 5 mg/kg, iv administered as single bolus dose measured 72 hrs postdose by autoradiography; design: dose 5 mg/kg, route intravenous; settings: in vivo; procedure, shortened: as §1
Zone of skin [22] = test: Drug level in Long Evans rat skin assessed as radioactivity per gram of tissue at 5 mg/kg, iv administered as single bolus dose measured 72 hrs postdose by autoradiography; design: dose 5 mg/kg, route intravenous; settings: in vivo; procedure, shortened: as §2
Cerebrospinal fluid [23] = test: Drug level in Long Evans rat cerebrospinal fluid assessed as radioactivity per gram of tissue at 5 mg/kg, iv administered as single bolus dose measured 72 hrs postdose by autoradiography; design: dose 5 mg/kg, route intravenous; settings: in vivo; procedure, shortened: as §1
Zone of skin [24] = test: Drug level in Long Evans rat skin assessed as radioactivity per gram of tissue at 5 mg/kg, iv administered as single bolus dose measured 168 hrs postdose by autoradiography; design: dose 5 mg/kg, route intravenous; settings: in vivo; procedure, shortened: as §2

`CCCCCOc1ccc(-c2ccc(-c3ccc([14C](=O)N[C@H]4C[C@@H](O)[C@@H](O)NC(=O)[C@@H]5[C@@H](O)[C@@H](C)CN5C(=O)[C@H]([C@@H](C)O)NC(=O)[C@H]([C@H](O)[C@@H](O)c5ccc(O)cc5)NC(=O)[C@@H]5C[C@@H](O)CN5C(=O)[C@H]([C@@H](C)O)NC4=O)cc3)cc2)cc1` [14C-ANIDULAFUNGIN] showed a Drug uptake (Muscle tissue [1]) of 3.45 ugequiv, a Drug uptake (Spleen [2]) of 20.67 ugequiv and an AUC (Plasma) of 177.87 ugequiv.hr/g. The Tmax (Muscle tissue [3]) was 30 min, the Tmax (Spleen [4]) was 30 min and the Cmax (Cerebrospinal fluid [5]) was 0.07 ugequiv/g. It also gave a Cmax (Blood [6]) of 14.78 ugequiv/g, an AUC (Spleen [7]) of 567.95 µg·h/g and an AUC (Lung [8]) of 557.77 µg·h/g. For the same compound, the Tmax [9] was 30 min, the Drug uptake (Spleen [10]) was 22.15 ugequiv and the Drug uptake (Muscle tissue [11]) was 2.53 ugequiv. It also gave a Drug uptake [12] of 1.74 ugequiv, a Drug uptake (Liver [13]) of 15.03 ugequiv and a Drug uptake (Lung [14]) of 5.64 ugequiv. For the same compound, the Drug uptake (Kidney) was 14.1 ugequiv, the Drug uptake (Spleen [15]) was 11.48 ugequiv and the Drug uptake (Liver [16]) was 14.7 ugequiv. The Drug uptake (Lung [17]) was 8.05 ugequiv, the Drug uptake (Blood [18]) was 2.27 ugequiv and the Drug uptake (Cerebrospinal fluid [19]) was 8.92 ugequiv. It also gave a Drug uptake (Cerebrum) of 0.26 ugequiv, a Drug uptake [20] of 2.07 ugequiv and a Drug uptake (Lung [21]) of 4.24 ugequiv. It also gave a Drug uptake (Zone of skin [22]) of 4.04 ugequiv, a Drug uptake (Cerebrospinal fluid [23]) of 3.37 ugequiv and a Drug uptake (Zone of skin [24]) of 2.48 ugequiv.
